Test [1] is described as follows: Selectivity index, ratio of IC50 for Vero cells to MIC of Mycobacterium tuberculosis H37Rv. The class given is functional.
The test system of test [2] is Mycobacterium tuberculosis. Put plainly: Antimicrobial activity against Mycobacterial tuberculosis ATCC 27294 at […]. The class given is functional.
For the next test, the system named is Staphylococcus aureus. As to the kind of experiment: Antimicrobial activity against Staphylococcus aureus ATCC 25923. The class given is functional.
In the next test the test system is Escherichia coli. As to the kind of experiment: Antimicrobial activity against Escherichia coli ATCC 25922. The class given is functional.
A further test relates to Vero. As to the kind of experiment: Cytotoxicity against Vero cells. The class given is cell-based. Particulars: Chlorocebus sabaeus. In a few lines:
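IC50 was measured in VERO mammalian cells, and only for compounds that met the M. tuberculosis MIC cutoff for follow-up. A selectivity index was then calculated as the VERO IC50 divided by the Mtb MIC.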

Values after ≈ are worked out from the molar mass of the structure shown.

Take `COc1ccc(Cn2cnc3c(-c4ccco4)ncnc32)cc1`: in test [1], the Ratio is above 40 µg/mL.
As a reminder, the inhibition is the drop in the measured response relative to a control, in per cent. In test [2], `COc1ccc(Cn2cnc3c(-c4ccco4)nc(N(C)C)nc32)cc1` gave an inhibition at […] of 34%.
Still for that read-out and setting: as for `COc1ccc(Cn2cnc3c(-c4ccco4)nc(Oc4ccccc4)nc32)cc1`, the figure is 72%.
A word on the MIC: it is the least concentration at which growth counts as inhibited. A higher MIC goes with a need for much substance. As for `COc1ccc(Cn2cnc3c(-c4ccco4)nc(Cl)nc32)cc1`, the Ratio in test [1] is above 26 µg/mL. The MIC in the test with Staphylococcus aureus and in the test on Escherichia coli was above 32 µg/mL in each case.
The IC50 is the point on the concentration scale where inhibition reaches its midpoint. Read a high IC50 as weaker potency in that assay. Regarding `COc1ccc(Cn2cnc3c(-c4ccco4)nc(SC)nc32)cc1`, the Ratio in test [1] was found to be 3.9 µg/mL. Further, in the test with Vero, 3.05 µg/mL (≈ 8.65 µM) corresponded to half-maximal inhibition (IC50).

The record behind these values is ChEMBL document CHEMBL1139826, “Synthesis, biological activity, and SAR of antimycobacterial 2- and 8-substituted 6-(2-furyl)-9-(p-methoxybenzyl)purines” (Bioorg Med Chem, 2007).
